Assays:
[1] = Oral bioavailability in Sprague-Dawley rat at 2.06 mg/kg; type: ADME, organism-based; settings: in vivo
How it was run: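 Male SD rats received a single p.o. or i.v. dose (n = 8 per route) in 5% ethanol, 10% HPCD and phosphate buffer, pH 7.5-8.0. At 5, 15, 30, 60, 90, 120, 240 and 360 min one rat was sacrificed per time point. EDTA plasma was assayed by high turbulence LC-MS/MS. Cmax and bioavailability were taken from oral dosing; volume of distribution is at steady state.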

Mus musculus [2] = assay: Decrease in glucose level in human ApoB100/CETP transgenic mouse at 10 mg/kg, po after 6 weeks relative to control; type: functional; design: scale not given: the % may be the effect or the level left
Mus musculus [3] = assay: Decrease in total ketone bodies level in human ApoB100/CETP transgenic mouse at 10 mg/kg, po after 6 weeks relative to control; type: functional; design: scale not given: the % may be the effect or the level left
Mus musculus [4] = assay: Increase in HDL level in human ApoB100/CETP transgenic mouse at 10 mg/kg, po after 6 weeks relative to control; type: functional
Mus musculus [5] = assay: Decrease in total ketone bodies level in human ApoB100/CETP transgenic mouse at 20 mg/kg, po after 6 weeks relative to control; type: functional; design: scale not given: the % may be the effect or the level left
Mus musculus [6] = assay: Decrease in total cholesterol level in human ApoB100/CETP transgenic mouse at 5 mg/kg, po after 6 weeks relative to control; type: functional; design: scale not given: the % may be the effect or the level left
[7] = Half life in Sprague-Dawley rat at 2.06 mg/kg, po; type: ADME, organism-based; design: dose 2.06 mg/kg, route oral; settings: in vivo
How it was run: (§1)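 Male SD rats dosed once i.v. or p.o. (n = 8 per route), vehicle 5% ethanol, 10% HPCD, phosphate buffer pH 7.5-8.0. One animal sacrificed at each of 5, 15, 30, 60, 90, 120, 240 and 360 min; EDTA plasma analysed by high turbulence LC-MS/MS. Each data point represents one animal.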

Mus musculus [8] = assay: Increase in HDL level in human ApoB100/CETP transgenic mouse at 5 mg/kg, po after 6 weeks relative to control; type: functional
L6 [9] = assay: Effect on increase in fatty acid oxidation in rat L6 cells relative to GW-501516; type: functional; design: concentration or dose not given beside the values
How it was run: (§2)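 Rat L6 myoblasts differentiated 5 days in 2% serum, then treated 42 h with compound (refreshed at 24 h), followed by 6 h with 0.4 mM palmitate containing [9,10-3H]-palmitic acid on 2% fatty-acid-free BSA. Stopped with 10% TCA; released 3H-H2O collected by overnight equilibration at 50 °C and counted.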

Mus musculus [10] = assay: Decrease in LDL level in human ApoB100/CETP transgenic mouse at 5 mg/kg, po after 6 weeks relative to control; type: functional; design: scale not given: the % may be the effect or the level left
Mus musculus [11] = assay: Increase in total cholesterol level in human ApoB100/CETP transgenic mouse at 20 mg/kg, po after 6 weeks relative to control; type: functional
Mus musculus [12] = assay: Decrease in LDL level in human ApoB100/CETP transgenic mouse at 10 mg/kg, po after 6 weeks relative to control; type: functional; design: scale not given: the % may be the effect or the level left
[13] = target: T1, Peroxisome proliferator-activated receptor gamma (Homo sapiens, UniProt P37231); type: cell-based, HEK293
T1 sequence (P37231 whole entry): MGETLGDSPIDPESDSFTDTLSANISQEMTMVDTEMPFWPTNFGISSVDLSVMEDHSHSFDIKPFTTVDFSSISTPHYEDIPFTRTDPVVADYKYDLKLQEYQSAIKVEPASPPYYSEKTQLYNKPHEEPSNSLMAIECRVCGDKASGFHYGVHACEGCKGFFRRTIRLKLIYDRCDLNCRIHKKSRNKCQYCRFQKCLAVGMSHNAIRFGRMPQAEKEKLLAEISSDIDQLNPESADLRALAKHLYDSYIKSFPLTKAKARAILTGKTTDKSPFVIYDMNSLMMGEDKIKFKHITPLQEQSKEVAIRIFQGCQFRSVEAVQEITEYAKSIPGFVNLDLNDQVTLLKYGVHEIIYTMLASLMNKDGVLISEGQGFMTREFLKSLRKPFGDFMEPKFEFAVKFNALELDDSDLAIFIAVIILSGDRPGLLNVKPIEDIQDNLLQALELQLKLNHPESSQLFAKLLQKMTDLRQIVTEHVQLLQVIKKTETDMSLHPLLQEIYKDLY

[14] = target: T2, Peroxisome proliferator-activated receptor alpha (Homo sapiens, UniProt Q07869); assay: Activity at human liver PPAR alpha expressed in HEK293 cells by PPAR-GAL4 transactivation assay; type: cell-based
T2 sequence (Q07869 whole entry): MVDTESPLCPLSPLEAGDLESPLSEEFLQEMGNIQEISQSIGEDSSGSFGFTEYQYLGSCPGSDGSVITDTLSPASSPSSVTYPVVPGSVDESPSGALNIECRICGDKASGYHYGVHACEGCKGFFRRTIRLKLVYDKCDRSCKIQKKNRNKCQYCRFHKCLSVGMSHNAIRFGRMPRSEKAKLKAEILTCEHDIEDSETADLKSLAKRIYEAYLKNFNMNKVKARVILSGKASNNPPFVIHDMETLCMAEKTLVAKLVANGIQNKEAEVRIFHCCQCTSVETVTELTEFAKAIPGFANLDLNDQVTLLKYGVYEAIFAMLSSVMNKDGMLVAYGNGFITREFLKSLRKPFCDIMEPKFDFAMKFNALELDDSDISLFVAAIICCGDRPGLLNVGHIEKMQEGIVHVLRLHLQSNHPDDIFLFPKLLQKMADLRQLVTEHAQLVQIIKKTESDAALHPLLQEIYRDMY

Mus musculus [15] = assay: Increase in total ketone bodies level in human ApoB100/CETP transgenic mouse at 5 mg/kg, po after 6 weeks relative to control; type: functional
Mus musculus [16] = assay: Decrease in HbA1c level in human ApoB100/CETP transgenic mouse at 20 mg/kg, po after 6 weeks relative to control; type: functional; design: scale not given: the % may be the effect or the level left
[17] = target: T3, Peroxisome proliferator-activated receptor alpha (Homo sapiens) (UniProt Q07869); assay: Activity at human liver PPAR alpha expressed in HEK293 cells by GAL4 transactivation assay relative to NNC61-4655; type: cell-based
T3 sequence (whole entry): T2 sequence (Q07869 whole entry)

Mus musculus [18] = assay: Decrease in insulin level in human ApoB100/CETP transgenic mouse at 10 mg/kg, po after 6 weeks by ELISA relative to control; type: functional; design: scale not given: the % may be the effect or the level left
Mus musculus [19] = assay: Decrease in HbA1c level in human ApoB100/CETP transgenic mouse at 10 mg/kg, po after 6 weeks relative to control; type: functional; design: scale not given: the % may be the effect or the level left
L6 [20] = assay: Effect on fatty acid oxidation in rat L6 cells; type: functional, cell-based; how it was run: as §2
Mus musculus [21] = assay: Decrease in total cholesterol level in human ApoB100/CETP transgenic mouse at 10 mg/kg, po after 6 weeks relative to control; type: functional; design: scale not given: the % may be the effect or the level left
Mus musculus [22] = assay: Decrease in triglycerides level in human ApoB100/CETP transgenic mouse at 10 mg/kg, po after 6 weeks relative to control; type: functional; design: scale not given: the % may be the effect or the level left
[23] = Clearance in Sprague-Dawley rat at 1.06 mg/kg, iv; type: ADME, organism-based; design: dose 1.06 mg/kg, route intravenous; settings: in vivo; how it was run: as §1
Mus musculus [24] = assay: Increase in HDL level in human ApoB100/CETP transgenic mouse at 20 mg/kg, po after 6 weeks relative to control; type: functional
Mus musculus [25] = assay: Increase in insulin level in human ApoB100/CETP transgenic mouse at 20 mg/kg, po after 6 weeks by ELISA relative to control; type: functional

Work on `O=C(O)COc1ccc(SCC=C(c2ccc(Br)cc2)c2ccc(Br)cc2)cc1Cl` yielded a bioavailability [1] of 46%, an Activity (Mus musculus [2]) of 2% and an Activity (Mus musculus [3]) of 10%. The Activity (Mus musculus [4]) was 14%, the Activity (Mus musculus [5]) was 29% and the Activity (Mus musculus [6]) was 19%. The half-life [7] was 59 min, the Activity (Mus musculus [8]) was 24% and the Activity (L6 [9]) was 109%. The Activity (Mus musculus [10]) was 7%, the Activity (Mus musculus [11]) was 2% and the Activity (Mus musculus [12]) was 12%. For the same molecule, the EC50 [13] was > 10 µM, the EC50 [14] was > 10 µM and the Activity (Mus musculus [15]) was 5%. The Activity (Mus musculus [16]) was 12%, the Efficacy [17] was > 12% and the Activity (Mus musculus [18]) was 8%. For the same molecule, the Activity (Mus musculus [19]) was 9%, the EC50 (L6 [20]) was 0.03 µM and the Activity (Mus musculus [21]) was 14%. The Activity (Mus musculus [22]) was 7%, the clearance [23] was 11.9 mL/min/kg and the Activity (Mus musculus [24]) was 33%. The Activity (Mus musculus [25]) was 3%.
